PubChem BioAssay AID2611 (Broad Institute, 2010)

system: BJeLR fibroblasts viability, Alamar Blue fluorescence, 48 h; assay: cytotoxicity toward RAS-dependent BJ-TERT fibroblasts, dose response, cell-based, alamar blue fluorescence, powder samples (AID 2611)
Outline: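 Dosing: twofold serial dilution series, 0.01 to 5.33 µg/mL compound; incubation: 48 h compound treatment, ~16 h dye step; signal: Alamar blue fluorescence, ex 544/em 590 nm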

**Q.** How did the EC50 turn out when `Cc1ccc(C2CC(c3cccs3)=NN2C(=O)CCl)cc1` (centres undefined) was run?
**A.** The EC50 was 4.62 µM.

**Q.** For `COc1ccc(N(C(=O)CCl)C(C(=O)NCCc2ccccc2)c2cccs2)cc1` (centres undefined), which EC50 is on record?
**A.** Its EC50 is 2.26 µM.

**Q.** With `COc1ccc(CN(CCC(c2ccccc2)c2ccc(OC(C)C)cc2)C(=O)CCl)cc1OC` (centres undefined) as the molecule, how does the EC50 read?
**A.** Its EC50 is 2.71 µM.

**Q.** For `COc1ccc(N(C(=O)CCl)C(C(=O)NCCc2ccccc2)c2cccs2)cc1Cl` (centres undefined), which EC50 is on record?
**A.** The EC50 was 2.43 µM.

**Q.** How did the EC50 turn out when `Cc1ccc(N(C(=O)CCl)C(C(=O)NC2CCCCC2)c2cccnc2)cc1C` (centres undefined) was run?
**A.** Its EC50 is 2.27 µM.

**Q.** Which EC50 does the source give for `COc1ccc(C(C(=O)NC2CCCCC2)N(C(=O)CCl)c2cccc(Cl)c2)cc1` (centres undefined) here?
**A.** Its EC50 is 3.36 µM.

**Q.** `COc1cccc(N(C(=O)CCl)C(C(=O)NCCc2ccccc2)c2cccs2)c1` (centres undefined) was tested. Which EC50 did it give?
**A.** Its EC50 is 3.2 µM.

**Q.** With `CCCCCCCN(C(=O)CCl)c1cccc(C)c1` as the molecule, how does the EC50 read?
**A.** Its EC50 is 5.74 µM.

**Q.** How did the EC50 turn out when `CCOc1ccc(Nc2nc(N)nc(CCl)n2)cc1` was run?
**A.** Its EC50 is 2.89 µM.

**Q.** `COC(=O)[C@@H]1Cc2c([nH]c3ccccc23)C(C)(C)N1C(=O)CCl` was tested. Which EC50 did it give?
**A.** Its EC50 is 6.2 µM.

**Q.** Which EC50 does the source give for `Nc1nc(CCl)nc(Nc2ccc3ccccc3c2)n1` here?
**A.** Its EC50 is 2.06 µM.

**Q.** Which EC50 does the source give for `C=CCOc1ccccc1CN(C(=O)CCl)c1ccc2c(c1)OCO2` here?
**A.** The EC50 was 18.6 µM.

**Q.** How did the EC50 turn out when `O=C(CCl)N=c1sccn1Cc1ccccc1Cl` was run?
**A.** Its EC50 is 12.1 µM.

**Q.** With `COc1ccc(C(C(=O)NC2CCCCC2)N(C(=O)CCl)c2ccc(C)cc2)cc1` (centres undefined) as the molecule, how does the EC50 read?
**A.** The EC50 was 7.65 µM.
